Vif imaging – HIV Vif self-association inhibitors, primary screen, imaging, HEK293T, single point; inhibition, % at 7.49 µM; HEK293T cells, Vif self-association by quenched fluorescence, 24 h; 0.35% of 340,000 active; in the data active = inhibition above about 50%, passing the limit was not always enough; inconclusive = no clear call, values can overlap the other calls; inactive = below about 31%
T cell HTS – modulators of CD8 T cell-vesicle binding, primary screen, mouse 2C CD8+ T cells, flow cytometry. 2C CD8+ T cell-vesicle binding; stronger effect = lower value. response (vesicle binding), % at 7 µM. 0.068% of 330,000 active;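 active = response, share of CD8 T cells binding vesicles, and their 90th percentile fluorescence all below set limits, cut at about 80% in these data, passing the limit was not always enough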;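 also: values below 100% mean blocked vesicle binding to the CD8+ T cells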
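material = purified 2C TCR transgenic mouse naive CD8+ T cells | controls = Unloaded micro-vesicles (low), QL9 vesicles with 0.7% DMSO (high) | detection = cytometric PE anti-B7-1 and Alexa647 anti-CD8 signals after 1% paraformaldehyde fixation | incubation = binding step 1.5 h, 37 °C, antibody labelling 20 min, ice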
Myeloid diff MLP – induction of myeloid progenitor differentiation, primary screen, cell-based, flow cytometry, MLPCN library. ER-HoxA9 myeloid progenitors, lysozyme-GFP differentiation. calls only at 10 µM. 1% of 360,000 active. AID 624256, 2012;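 active = normalized GFP-positive differentiation at or above the plate's own cutoff, the solvent-only control mean plus 3 SD; inconclusive = no clear call, values can overlap the other calls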;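 also: cells exposed to compound for four days before flow analysis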
DSG3 Ab inh – inhibitors of pemphigus antibody binding to DSG3, primary screen, biochemical, bead-based, flow cytometry, scFv-GFP; DSG3-coupled beads, scFv-anti-DSG3-GFP binding; stronger effect = lower value; binding (percent of control), % at 10 µM; 0.48% of 310,000 active; AID 588358, 2011;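 active = binding more than 3 SD below its plate's average and above zero; inconclusive = below that plate limit but binding exactly zero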;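 also: hits lower antibody fragment binding to DSG3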
Of the large screens only hits and unclear results are named; the others gave an inactive call. Most compounds without a hit are left out; they make up all but 1.7% or so of the library.

COc1ccc(Br)cc1/C=N/NC(=O)c1ccc(COc2ccc3c(c2)CCC3)o1	Myeloid diff MLP active
C=C(C)C(=O)Nc1cccc(C2=NOC3(C2)C[C@@H](C(N)=O)N(C(=O)/C=C/C=C/C)C3)c1 (stereo partly specified)	DSG3 Ab inh 90 (no result: Vif imaging)
CC(=O)N1CCc2c(sc(NC(=O)C3CC3)c2-c2nc3ccccc3s2)C1	Myeloid diff MLP active
O=C(c1ccc2nc[nH]c2c1)N1CCN(c2cccc(C(F)(F)F)c2)CC1	none
N=c1c2c(-c3ccccc3)c(-c3ccccc3)n(Cc3ccccc3)c2ncn1CCCn1ccnc1	Myeloid diff MLP active
COc1ccc(C(=O)NCc2nnc(SCC(=O)Nc3nnc(C)s3)o2)cc1	none
Cc1ccc(S(=O)(=O)NCc2nnnn2-c2ccc(F)cc2)cc1	none (no result: T cell HTS)
COc1cccc(S(=O)(=O)N(C)C[C@@H]2OCc3cnnn3CCCC(=O)N([C@H](C)CO)C[C@@H]2C)c1	none (no result: T cell HTS, DSG3 Ab inh)
O=C(Cn1nnc(-c2ccccc2)n1)N/N=C/c1cc([N+](=O)[O-])c(Cl)cc1Cl	DSG3 Ab inh 73.7
O=c1c2ccc([N+](=O)[O-])cc2ncn1CCOc1ccccc1	Myeloid diff MLP active
COc1ccc(NC(=O)CSc2nc3cccnc3n2C)cc1	none
COc1ccc2c(c1)CC/C(=C/c1ccncc1)C2=O	Myeloid diff MLP active
O=C1OC(Nc2ccc3c(c2)OCO3)c2ccccc21 (stereo unspecified)	Myeloid diff MLP active
COc1cc(NC(=O)c2ccc([N+](=O)[O-])o2)ccc1NC(=O)c1cccs1	Myeloid diff MLP active (no result: DSG3 Ab inh)
O=C(NC1CSC/C1=N\O)c1ccccc1 (stereo unspecified)	DSG3 Ab inh 81.7
O=C(COc1ccc2ccccc2c1)Nc1ccc(Cc2ccncc2)cc1	DSG3 Ab inh 36.9
CCC(=O)c1cc2c(C)cc(=O)oc2c(C)c1OC(C)=O	none
c1ccc(-c2ccc(OCCCn3cncn3)cc2)cc1	none (no result: DSG3 Ab inh)
COc1ccc(-c2csc(Nc3ccc(S(N)(=O)=O)cc3)n2)cc1	DSG3 Ab inh 87.8
CCCNC(=O)C1(C)CCN(C(=O)c2ccc(F)c(Cl)c2)C1 (stereo unspecified)	none (no result: T cell HTS, DSG3 Ab inh)
O=C(O)c1cccc(-n2cccc2/C=C/[N+](=O)[O-])c1	DSG3 Ab inh 24
NC(=O)NC(CC(=O)NNC(=O)c1ccccn1)c1ccccc1Cl (stereo unspecified)	none
Cc1nc(-n2nnc3cc(C)c(C)cc32)c2c3c(sc2n1)CCCC3	Myeloid diff MLP active
COc1ccc(NC(=O)CN(C)CC(=O)N2CC(=O)Nc3ccccc32)cc1	none
O=C(C[n+]1cccc2ccccc21)c1ccc([N+](=O)[O-])cc1	Myeloid diff MLP active
COc1ccccc1N(C)S(=O)(=O)c1ccc(C)c(C(=O)NC(C)c2ccccn2)c1 (stereo unspecified)	none
CC(=O)N1c2ccccc2N(Cc2ccc(C)cc2C)C(=O)C1(C)C	Myeloid diff MLP active
CCC1CCCCN1c1nc(-c2ccncc2)nc2ccccc12 (stereo unspecified)	none
COCCNC(=O)C1(C)CCN(C(=O)c2cccnc2Oc2ccccc2)C1 (stereo unspecified)	none (no result: T cell HTS, DSG3 Ab inh)
O=C1CNC(=O)c2cc(Cl)ccc2N1	none (no result: T cell HTS)
O=C(c1ccc2c(c1)OCO2)N1CCCc2ccccc21	none
CC(C)COC(=O)N1CCCCC1c1cc(C(=O)NCc2ccc(F)cc2)no1 (stereo unspecified)	none (no result: T cell HTS, DSG3 Ab inh)
O=C(Nc1nc(-c2cccnc2)cs1)c1cccc([N+](=O)[O-])c1	none
O=C(O)c1cccc(-n2cccc2/C=C\[N+](=O)[O-])c1	none
CCc1ccccc1NC(=O)Cn1nnc(-c2cccs2)n1	none
COc1cccc(CC2(CO)CCN(C(=O)NCCc3ccccc3)CC2)c1	Myeloid diff MLP active
CC1CCCCN1c1nc(-c2ccncc2)nc2ccccc12 (stereo unspecified)	Myeloid diff MLP active
Cc1ccc(NC2CCCN(C(=O)c3ccoc3C)C2)cc1C (stereo unspecified)	none
CC(=O)Nc1ccc(-c2cc(N)n(-c3ccccc3)n2)cc1	none
O=C1C(=C(c2ccccc2)c2ccccc2)Nc2ccccc21	none (no result: Myeloid diff MLP)
O=c1[nH]c(=O)n([C@H]2C[C@H](O)[C@@H](CO)O2)cc1C(F)(F)F	Myeloid diff MLP active
